Experimental data: ChEMBL document CHEMBL1126914 (J Med Chem, 1993)
Square brackets hold non-standard residues; d marks the D form. Peptide text beside a SMILES is read from it. Tic = O=C(O)[C@@H]1Cc2ccccc2CN1; Aic = NC1(C(=O)O)Cc2ccccc2C1

Tests used:
[1] = molecular target: Delta-type opioid receptor (Rattus norvegicus, UniProt P33533); assay: Binding affinity was determined on delta [3H]DPDPE site in rat brain synaptosomes by radioreceptor assay; assay type: subcellular
Procedure, shortened: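 δ sites labelled with 0.62 nM [3H]DPDPE; rat brain (minus cerebella) P2 synaptosomes, preincubated to remove endogenous opioids, 1.6 mg protein; 2 h at 22 °C in duplicate. Nonspecific defined with 1 μM DPDPE. Rapid filtration on GF/C filters with ice-cold buffered BSA washes; liquid scintillation counting; Ki from IC50 by Cheng–Prusoff.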

Mu-type opioid receptor = Mu-type opioid receptor (Rattus norvegicus, UniProt P33535); assay: Binding affinity was determined on mu [3H]DAGO site in rat brain synaptosomes by radioreceptor assay; assay type: subcellular
Sequence of Mu-type opioid receptor (P33535 whole entry): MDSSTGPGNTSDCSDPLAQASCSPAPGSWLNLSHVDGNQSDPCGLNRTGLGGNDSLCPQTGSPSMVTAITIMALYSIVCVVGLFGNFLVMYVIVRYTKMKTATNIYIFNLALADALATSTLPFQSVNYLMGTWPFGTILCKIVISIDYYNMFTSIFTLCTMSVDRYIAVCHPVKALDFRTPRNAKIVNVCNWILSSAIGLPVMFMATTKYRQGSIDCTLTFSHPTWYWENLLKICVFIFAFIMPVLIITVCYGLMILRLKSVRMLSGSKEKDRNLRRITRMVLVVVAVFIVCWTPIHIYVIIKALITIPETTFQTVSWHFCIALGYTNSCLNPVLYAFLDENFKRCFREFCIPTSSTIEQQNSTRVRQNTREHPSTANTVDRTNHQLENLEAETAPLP
Procedure, shortened: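 μ sites labelled with 0.68 nM [3H]DAGO; rat brain (minus cerebella) P2 synaptosomes, preincubated to remove endogenous opioids, 1.6 mg protein; 2 h at 22 °C in duplicate. Nonspecific defined with 1 μM DAGO. Rapid filtration on GF/C filters, washes with ice-cold buffered BSA; scintillation counting; Ki via Cheng–Prusoff from IC50.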

[2] = Bioselectivity ratio of compound as guinea pig ileum to mouse vas deferens was determined; assay type: functional
Procedure, shortened: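 GPI/MVD ratio of IC50s. GPI: 2–3 cm segments in Krebs with 70 μM hexamethonium and 0.125 μM mepyramine, 36 °C, 95% O2/5% CO2; transmural 0.5 ms, 0.1 Hz pulses at 1.5× maximal (~30 V); isotonic recording. MVD: 33 °C, field stimulation 0.1 Hz, 1 ms, 40 V; isometric recording. IC50 is 50% twitch inhibition, from four experiments.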

Sequence of Delta-type opioid receptor (P33533 whole entry): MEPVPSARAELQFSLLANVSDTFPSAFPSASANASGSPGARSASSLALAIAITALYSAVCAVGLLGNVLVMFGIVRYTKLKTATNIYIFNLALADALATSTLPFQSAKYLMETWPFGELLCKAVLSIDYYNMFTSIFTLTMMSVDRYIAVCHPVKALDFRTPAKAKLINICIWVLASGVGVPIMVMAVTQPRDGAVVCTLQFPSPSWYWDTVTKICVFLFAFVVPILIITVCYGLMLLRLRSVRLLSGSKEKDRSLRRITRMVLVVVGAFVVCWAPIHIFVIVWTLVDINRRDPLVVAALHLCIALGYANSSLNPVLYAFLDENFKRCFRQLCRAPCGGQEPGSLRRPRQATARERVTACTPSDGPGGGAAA

| Compound | Ki [1] | Ki (Mu-type opioid receptor) | Ratio [2] |
| --- | --- | --- | --- |
| CC(C)[C@H](NC(=O)[C@H](CC(=O)O)NC(=O)[C@H](Cc1ccccc1)N(C)C(=O)[C@@H](C)NC(=O)[C@@H](N)Cc1ccc(O)cc1)C(=O)N[C@H](C(=O)NCC(N)=O)C(C)C | 284 nM | 19000 nM |  |
| CC(C)[C@H](NC(=O)[C@H](CC(=O)O)NC(=O)[C@H](Cc1ccc2ccccc2c1)NC(=O)[C@@H](C)NC(=O)[C@@H](N)Cc1ccc(O)cc1)C(=O)N[C@H](C(=O)NCC(N)=O)C(C)C | 10.7 nM | 770 nM |  |
| CC(C)[C@H](NC(=O)[C@H](CC(=O)O)NC(=O)[C@H](Cc1cnc[nH]1)NC(=O)[C@@H](C)NC(=O)[C@@H](N)Cc1ccc(O)cc1)C(=O)N[C@H](C(=O)NCC(N)=O)C(C)C | 45.5 nM | 3720 nM |  |
| CC(C)[C@H](NC(=O)[C@H](CC(=O)O)NC(=O)[C@H](Cc1c[nH]c2ccccc12)NC(=O)[C@@H](C)NC(=O)[C@@H](N)Cc1ccc(O)cc1)C(=O)N[C@H](C(=O)NCC(N)=O)C(C)C | 2.34 nM | 323 nM |  |
| CC(C)[C@H](NC(=O)[C@H](CC(=O)O)NC(=O)/C(=C\c1ccccc1)NC(=O)[C@@H](C)NC(=O)[C@@H](N)Cc1ccc(O)cc1)C(=O)N[C@H](C(=O)NCC(N)=O)C(C)C | 4.23 nM | 114 nM |  |
| CC(C)[C@H](NC(=O)[C@H](CC(=O)O)NC(=O)[C@H](CCc1ccccc1)NC(=O)[C@@H](C)NC(=O)[C@@H](N)Cc1ccc(O)cc1)C(=O)N[C@H](C(=O)NCC(N)=O)C(C)C | 4.84 nM | 326 nM |  |
| CC(C)[C@H](NC(=O)[C@H](CC(=O)O)NC(=O)[C@H](Cc1ccc(O)cc1)NC(=O)[C@@H](C)NC(=O)[C@@H](N)Cc1ccc(O)cc1)C(=O)N[C@H](C(=O)NCC(N)=O)C(C)C | 34 nM | 1180 nM |  |
| CC(C)[C@H](NC(=O)[C@H](CC(=O)O)NC(=O)[C@H](Cc1cccc2ccccc12)NC(=O)[C@@H](C)NC(=O)[C@@H](N)Cc1ccc(O)cc1)C(=O)N[C@H](C(=O)NCC(N)=O)C(C)C | 0.61 nM | 279 nM |  |
| COc1ccc(C[C@H](NC(=O)[C@@H](C)NC(=O)[C@@H](N)Cc2ccc(O)cc2)C(=O)N[C@@H](CC(=O)O)C(=O)N[C@H](C(=O)N[C@H](C(=O)NCC(N)=O)C(C)C)C(C)C)cc1 | 45.4 nM | 526 nM |  |
| CC(C)[C@H](NC(=O)[C@H](CC(=O)O)NC(=O)[C@@H](NC(=O)[C@@H](C)NC(=O)[C@@H](N)Cc1ccc(O)cc1)c1ccccc1)C(=O)N[C@H](C(=O)NCC(N)=O)C(C)C | 2.85 nM | 3750 nM |  |
| CC(C)[C@H](NC(=O)[C@H](CC(=O)O)NC(=O)C1(NC(=O)[C@@H](C)NC(=O)[C@@H](N)Cc2ccc(O)cc2)Cc2ccccc2C1)C(=O)N[C@H](C(=O)NCC(N)=O)C(C)C (H-Y[dA][Aic]DVVG-NH2) | 0.2 nM | 56.2 nM | 900 |
| CC(C)[C@H](NC(=O)[C@H](CC(=O)O)NC(=O)[C@@H]1Cc2ccccc2CN1C(=O)[C@@H](C)NC(=O)[C@@H](N)Cc1ccc(O)cc1)C(=O)N[C@H](C(=O)NCC(N)=O)C(C)C (H-Y[dA][Tic]DVVG-NH2) | 90.2 nM | 7810 nM | >65 |
| CC(C)[C@H](NC(=O)[C@H](CC(=O)O)NC(=O)[C@](C)(Cc1ccccc1)NC(=O)[C@@H](C)NC(=O)[C@@H](N)Cc1ccc(O)cc1)C(=O)N[C@H](C(=O)NCC(N)=O)C(C)C (single isomer, unassigned; 6) | 69.1 nM | 1360 nM | >18 |
| CC(C)[C@H](NC(=O)[C@H](CC(=O)O)NC(=O)[C@](C)(Cc1ccccc1)NC(=O)[C@@H](C)NC(=O)[C@@H](N)Cc1ccc(O)cc1)C(=O)N[C@H](C(=O)NCC(N)=O)C(C)C (single isomer, unassigned; 6a) | 48.6 nM | 3400 nM | >20 |
| CC(C)[C@H](NC(=O)[C@H](CC(=O)O)NC(=O)C1(NC(=O)[C@@H](C)NC(=O)[C@@H](N)Cc2ccc(O)cc2)CCc2ccccc2C1)C(=O)N[C@H](C(=O)NCC(N)=O)C(C)C (single isomer, unassigned; 15) | 0.07 nM | 178 nM | 3522 |
| CC(C)[C@H](NC(=O)[C@H](CC(=O)O)NC(=O)C1(NC(=O)[C@@H](C)NC(=O)[C@@H](N)Cc2ccc(O)cc2)CCc2ccccc2C1)C(=O)N[C@H](C(=O)NCC(N)=O)C(C)C (single isomer, unassigned; 15a) | 0.12 nM | 82.3 nM | 606 |
| CC(C)[C@H](NC(=O)[C@H](CC(=O)O)NC(=O)[C@H](Cc1ccccc1)NC(=O)[C@@H](C)NC(=O)[C@@H](N)Cc1ccc(O)cc1)C(=O)N[C@H](C(=O)NCC(N)=O)C(C)C [DELTORPHIN C] | 0.31 nM | 205 nM |  |
